# Results from ChEMBL document CHEMBL4765236, “Insights into the Antimicrobial Activity and Cytotoxicity of Engineered α-Helical Peptide Amphiphiles” (J Med Chem, 2016).
# The source made the active and inactive calls. The calls are words filed in the database; no cut-off is given here.
# Key:
# Staphylococcus aureus [1] = assay: Induction of morphological changes in Staphylococcus aureus ATCC 29213 assessed as membrane damage at 1 times MIC after 60 mins by TEM analysis; format: functional, organism-based
# Escherichia coli [2] = assay: Induction of morphological changes in Escherichia coli O157:H7 CICC 21530 assessed as membrane damage at 1 times MIC after 60 mins by TEM analysis; format: functional, organism-based
# Staphylococcus aureus [3] = assay: Induction of morphological changes in Staphylococcus aureus ATCC 29213 assessed as outflow of cytoplasm at 1 times MIC after 60 mins by TEM analysis; format: functional, organism-based
# Escherichia coli [4] = assay: Induction of morphological changes in Escherichia coli O157:H7 CICC 21530 assessed as outflow of cytoplasm at 1 times MIC after 60 mins by TEM analysis; format: functional, organism-based
# Cell membrane [5] = assay: Induction of cell membrane disruption in Staphylococcus aureus ATCC 29213 assessed as spread of fluorescent signal across membrane surface at 1 times MIC in presence of FITC-labelled compound after 30 mins by confocal laser-scanning microscope analysis; format: subcellular
# Lipopolysaccharide (LPS) = assay: Displacement of BODIPYTM-TR-cadaverine from Escherichia coli O111:B4 LPS by fluorescence spectroscopic analysis; settings: dose 0.25-4 µM
# Summary of the method: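 LPS-binding dye displacement: LPS (25 µg/mL) and BODIPY-TR-cadaverine (2.5 µg/mL) in tris buffer pH 7.4. An equal volume of peptide solution was added and the rise in fluorescence was recorded at excitation 580 nm and emission 620 nm. Melittin served as positive control. Each test was run independently in triplicate.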
# RAW264.7 [6] = assay: Antiinflammatory activity against mouse RAW264.7 cells assessed as inhibition of LPS-induced nitric oxide production at 32 uM measured after 24 hrs by Griess reagent based ELISA; format: functional, cell-based
# Summary of the method: (§1)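 RAW264.7 cells plated at 1-2 × 10^5 cells/mL and stimulated with 500 ng/mL LPS with or without peptide (0.5-64 µM) for 24 h at 37 °C. Controls were untreated cells and LPS alone. TNF-α in the supernatant measured by ELISA. NO measured by Griess reagent (1% sulfanilamide, 0.1% naphthylethylenediamine, 5% phosphoric acid).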
# RAW264.7 [7] = assay: Antiinflammatory activity against mouse RAW264.7 cells assessed as inhibition of LPS-induced TNF-alpha production at 4 uM measured after 24 hrs by […] ELISA; format: functional, cell-based; summary of the method: as §1
# HepG2 [8] = assay: Induction of morphological changes in human HepG2 cells assessed as decrease in adhesive monolayer at 32 uM after 24 hrs by inverted microscope analysis; format: functional, cell-based
# HepG2 [9] = assay: Induction of morphological changes in human HepG2 cells assessed as roughness of cell membrane at 32 uM after 24 hrs by SEM analysis; format: functional, cell-based
# HepG2 [10] = assay: Induction of morphological changes in human HepG2 cells assessed as appearance of crimped boundaries at 32 uM after 24 hrs by SEM analysis; format: functional, cell-based
# HepG2 [11] = assay: Induction of morphological changes in human HepG2 cells assessed as cell disruption at 32 uM after 24 hrs by SEM analysis; format: functional, cell-based
# HepG2 [12] = assay: Induction of morphological changes in human HepG2 cells assessed as shriveled cells at 32 uM after 24 hrs by SEM analysis; format: functional, cell-based
# HepG2 [13] = assay: Induction of morphological changes in human HepG2 cells assessed as cytoskeleton damage at 32 uM after 24 hrs by SEM analysis; format: functional, cell-based
# [14] = Drug localization in nucleus of human HepG2 cells assessed as fluorescent signal in presence of FITC-labelled peptide at 32 uM incubated for 4 hrs by DAPI staining based confocal microscopy; format: ADME, subcellular; settings: hepg2, 4 h
# Summary of the method: (§2)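 HepG2 cells incubated with FITC-labelled peptide at 32 µM. Fluorescence distribution imaged by confocal laser-scanning microscopy at intervals (1, 4 and 8 h).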
# Escherichia coli [15] = assay: Bactericidal activity against Escherichia coli O157:H7 CICC 21530 assessed as bacterial killing at 1 times MIC measured within 5 mins by time kill assay; format: functional, organism-based; settings: time min <5
# Cell membrane [16] = assay: Induction of outer membrane permeabilization in Escherichia coli O157:H7 CICC 21530 assessed as increase in fluorescence intensity at 7.5 uM by NPN-dye based fluorescence assay; format: subcellular
# Staphylococcus aureus [17] = assay: Induction of morphological changes in Staphylococcus aureus ATCC 29213 assessed as membrane alteration at 1 times MIC after 60 mins by TEM analysis; format: functional, organism-based
# Staphylococcus aureus [18] = assay: Induction of morphological changes in Staphylococcus aureus ATCC 29213 assessed as intracellular changes at 1 times MIC after 60 mins by TEM analysis; format: functional, organism-based
# Escherichia coli [19] = assay: Induction of morphological changes in Escherichia coli O157:H7 CICC 21530 assessed as intracellular changes at 1 times MIC after 60 mins by TEM analysis; format: functional, organism-based
# HepG2 [20] = assay: Induction of ROS generation in human HepG2 cells assessed as increase in fluorescence intensity up to 32 uM incubated for 8 hrs by DCFH-DA staining-based fluorescence analysis; format: functional, cell-based; settings: dose microM <=32, time 8.0 hrs
# [21] = Drug localization in cytoplasm of human HepG2 cells assessed as fluorescent signal in presence of FITC-labelled peptide at 32 uM measured up to 8 hrs by DAPI staining based confocal microscopy; format: ADME, subcellular; settings: hepg2, 8 h; summary of the method: as §2
substance,measurement,setting,value
H-WLRAFRRLVRRLARGLRR-NH2,Activity,Staphylococcus aureus [1],Active
same,Activity,Escherichia coli [2],Active
same,Activity,Staphylococcus aureus [3],Active
same,Activity,Escherichia coli [4],Active
same,Activity,Cell membrane [5],Active
same,Activity,Lipopolysaccharide (LPS),Active
same,Activity,RAW264.7 [6],Active
same,Activity,RAW264.7 [7],Active
same,Activity,HepG2 [8],Active
same,Activity,HepG2 [9],Active
same,Activity,HepG2 [10],Active
same,Activity,HepG2 [11],Active
same,Activity,HepG2 [12],Active
same,Activity,HepG2 [13],Active
same,Drug uptake,[14],Active
same,Activity,Escherichia coli [15],Active
H-WGEAFSAGVHRLANGGNG-NH2,Activity,Cell membrane [16],inactive
same,Activity,Staphylococcus aureus [17],Active
same,Activity,Staphylococcus aureus [18],Active
same,Activity,Escherichia coli [19],Active
same,Activity,HepG2 [20],inactive
H-WLRAFRRLVRRLARLLRR-NH2,Drug uptake,[21],Not Active
